Test results as given in ChEMBL document CHEMBL1148789, “Synthesis and biological activities of new checkpoint kinase 1 inhibitors structurally related to granulatimide” (J Med Chem, 2007).
Activity calls are given as the source filed them. The rule behind the calls is not given here.

Assays:
[1] = biological target: T1, Proto-oncogene tyrosine-protein kinase Src (Homo sapiens, UniProt P12931); test: Inhibition of Src
Summary of the method: (§1)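 Started by adding cosubstrate (40 µM ATP stock with [33P]γ-ATP); 20 min at 30 °C. Stopped with 0.85% orthophosphoric acid, filtered on phosphocellulose, washed, then scintillation counted. Percent inhibition at 10 µM; IC50 reported.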

[2] = biological target: T2, Serine/threonine-protein kinase Chk1 (Homo sapiens) (UniProt O14757); test: Inhibition of human Chk1 expressed in Sf9 cells at 10 uM
T2 sequence (whole entry): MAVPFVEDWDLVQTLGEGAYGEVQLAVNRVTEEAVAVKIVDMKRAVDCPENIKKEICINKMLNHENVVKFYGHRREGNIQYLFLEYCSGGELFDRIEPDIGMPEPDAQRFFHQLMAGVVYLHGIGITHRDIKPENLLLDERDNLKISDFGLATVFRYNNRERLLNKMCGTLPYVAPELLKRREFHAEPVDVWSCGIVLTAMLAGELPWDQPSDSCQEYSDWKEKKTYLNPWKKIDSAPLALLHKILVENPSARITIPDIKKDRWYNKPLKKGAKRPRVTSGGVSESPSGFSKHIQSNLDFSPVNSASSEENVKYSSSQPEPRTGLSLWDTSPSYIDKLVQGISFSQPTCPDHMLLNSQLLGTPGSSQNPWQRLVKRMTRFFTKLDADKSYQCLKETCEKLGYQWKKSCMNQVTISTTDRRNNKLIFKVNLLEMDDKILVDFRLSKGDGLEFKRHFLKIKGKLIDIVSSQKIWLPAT
Summary of the method: (§2)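 Full-length human Chk1 with an N-terminal GST tag, purified from baculovirus-infected Sf9 cells or purchased. Stopped with orthophosphoric acid and captured on phosphocellulose filters for scintillation counting. Percent inhibition at 10 µM; IC50 from 12 concentrations over 6 logs, duplicate points averaged.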

[3] = biological target: T3, Serine/threonine-protein kinase Chk1 (Homo sapiens, UniProt O14757); test: Inhibition of human Chk1 expressed in Sf9 cells; summary of the method: as §2
T3 sequence (O14757 whole entry): T2 sequence (whole entry)

HCT-116 = test: Antiproliferative activity against human HCT116 cells […] by microculture tetrazolium assay; format: functional, cell-based
Summary of the method: (§3)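 Human HCT116, human HT29 and murine L1210 tumour cells grown in RPMI 1640 with 10% fetal calf serum, 2 mM L-glutamine, penicillin/streptomycin and 10 mM HEPES pH 7.4. Compounds were taken from 10^-2 M DMSO stocks, diluted 1/100 in RPMI, and cells were exposed continuously to graded concentrations for four doubling times. MTT was added for 4 h at 37 °C and the formazan dissolved in DMSO. IC50 is the concentration lowering optical density 50% versus untreated cells.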

HT-29 = test: Antiproliferative activity against human HT29 cells […] by microculture tetrazolium assay; format: functional, cell-based; summary of the method: as §3
[4] = biological target: T1, Proto-oncogene tyrosine-protein kinase Src; test: Inhibition of Src at 10 uM; summary of the method: as §1
L1210 = test: Antiproliferative activity against mouse L1210 cells after four doubling times by microculture tetrazolium assay
[5] = biological target: Casein kinase II subunit alpha (Homo sapiens) (UniProt P68400); test: Residual activity of CK2 at 1 uM
Homo sapiens [6] = organism: Homo sapiens; test: Residual activity of PKA at 1 uM
[7] = biological target: T2, Serine/threonine-protein kinase Chk1 (Homo sapiens); test: Residual activity of Chk1 at 1 uM
[8] = biological target: RAF proto-oncogene serine/threonine-protein kinase (Homo sapiens) (UniProt P04049); test: Residual activity of cRAF at 1 uM
[9] = biological target: Dual specificity mitogen-activated protein kinase kinase 1 (Homo sapiens) (UniProt Q02750); test: Residual activity of MEK1 at 1 uM
Homo sapiens [10] = organism: Homo sapiens; test: Residual activity of CaMKII at 1 uM
[11] = biological target: Ribosomal protein S6 kinase beta-1 (Homo sapiens) (UniProt P23443); test: Residual activity of p70S6K at 1 uM
[12] = biological target: Cyclin-dependent kinase 5/CDK5 activator 1 (Homo sapiens) (UniProt Q00535+Q15078); test: Residual activity of CDK5/p25 at 1 uM
[13] = biological target: MAP kinase-activated protein kinase 2 (Homo sapiens) (UniProt P49137); test: Residual activity of MAPKAPK2 at 1 uM
Homo sapiens [14] = organism: Homo sapiens; test: Residual activity of CDK1/cyclin B at 1 uM
Homo sapiens [15] = organism: Homo sapiens; test: Residual activity of CDK7/cyclin H at 1 uM
[16] = biological target: Mitogen-activated protein kinase 1 (Homo sapiens) (UniProt P28482); test: Inhibition of MAPK1 at 1 uM; values are per cent of control
[17] = biological target: RAC-alpha serine/threonine-protein kinase (Homo sapiens) (UniProt P31749); test: Inhibition of PKBalpha at 1 uM; values are per cent of control
[18] = biological target: Protein kinase C alpha type (Homo sapiens) (UniProt P17252); test: Inhibition of PKCalpha at 1 uM; values are per cent of control
[19] = biological target: Casein kinase I isoform delta (Homo sapiens) (UniProt P48730); test: Inhibition of CK1delta at 1 uM; values are per cent of control
[20] = biological target: Glycogen synthase kinase-3 beta (Homo sapiens) (UniProt P49841); test: Inhibition of GSK3-beta at 1 uM; values are per cent of control
[21] = biological target: Glycogen synthase kinase-3 alpha (Homo sapiens) (UniProt P49840); test: Inhibition of GSK3-alpha at 1 uM; values are per cent of control
Homo sapiens [22] = organism: Homo sapiens; test: Inhibition of CDK2/cyclin A at 1 uM; values are per cent of control
[23] = biological target: CDK9/cyclin T1 (Homo sapiens) (UniProt O60563+P50750); test: Inhibition of CDK9/cyclin T1 at 1 uM; values are per cent of control

T1 sequence (P12931 2-536 limits assumed): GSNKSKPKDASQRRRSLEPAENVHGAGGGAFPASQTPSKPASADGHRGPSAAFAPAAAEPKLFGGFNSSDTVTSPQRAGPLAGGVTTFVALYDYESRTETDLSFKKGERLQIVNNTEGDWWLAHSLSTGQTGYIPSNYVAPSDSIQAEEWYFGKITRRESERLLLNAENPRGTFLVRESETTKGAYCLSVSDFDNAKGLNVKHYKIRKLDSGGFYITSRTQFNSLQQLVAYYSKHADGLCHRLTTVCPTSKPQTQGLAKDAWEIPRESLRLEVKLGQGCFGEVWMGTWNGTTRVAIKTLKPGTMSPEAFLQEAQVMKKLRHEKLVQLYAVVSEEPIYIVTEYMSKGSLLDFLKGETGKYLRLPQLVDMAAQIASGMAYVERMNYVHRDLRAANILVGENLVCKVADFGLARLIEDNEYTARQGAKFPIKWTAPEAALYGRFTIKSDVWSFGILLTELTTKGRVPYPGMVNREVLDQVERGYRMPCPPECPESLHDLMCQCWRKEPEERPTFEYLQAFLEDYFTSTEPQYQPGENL
Casein kinase II subunit alpha (Homo sapiens), sequence (P68400 whole entry, looked up): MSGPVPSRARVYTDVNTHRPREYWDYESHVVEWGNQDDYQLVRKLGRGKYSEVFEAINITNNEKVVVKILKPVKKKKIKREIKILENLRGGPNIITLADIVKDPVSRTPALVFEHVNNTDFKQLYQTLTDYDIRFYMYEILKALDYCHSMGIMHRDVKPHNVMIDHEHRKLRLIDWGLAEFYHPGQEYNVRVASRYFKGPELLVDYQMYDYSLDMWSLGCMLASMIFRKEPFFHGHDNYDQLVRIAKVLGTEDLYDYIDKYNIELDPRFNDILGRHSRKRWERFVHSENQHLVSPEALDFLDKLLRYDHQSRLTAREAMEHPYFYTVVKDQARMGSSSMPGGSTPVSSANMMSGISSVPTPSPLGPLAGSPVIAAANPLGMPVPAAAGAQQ
RAC-alpha serine/threonine-protein kinase (Homo sapiens), sequence (P31749 whole entry): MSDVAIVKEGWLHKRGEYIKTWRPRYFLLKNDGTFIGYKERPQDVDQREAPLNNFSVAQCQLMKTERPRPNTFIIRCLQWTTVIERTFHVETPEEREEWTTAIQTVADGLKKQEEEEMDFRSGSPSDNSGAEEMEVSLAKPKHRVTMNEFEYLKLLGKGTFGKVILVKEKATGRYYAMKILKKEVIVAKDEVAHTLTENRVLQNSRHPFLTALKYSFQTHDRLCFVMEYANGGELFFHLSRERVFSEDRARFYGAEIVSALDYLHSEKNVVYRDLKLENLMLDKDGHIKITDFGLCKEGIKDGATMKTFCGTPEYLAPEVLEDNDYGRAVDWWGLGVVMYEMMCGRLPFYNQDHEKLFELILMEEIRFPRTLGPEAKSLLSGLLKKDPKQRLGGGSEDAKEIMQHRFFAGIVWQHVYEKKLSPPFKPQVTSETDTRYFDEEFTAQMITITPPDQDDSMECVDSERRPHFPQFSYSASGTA
MAP kinase-activated protein kinase 2 (Homo sapiens), sequence (P49137 whole entry, looked up): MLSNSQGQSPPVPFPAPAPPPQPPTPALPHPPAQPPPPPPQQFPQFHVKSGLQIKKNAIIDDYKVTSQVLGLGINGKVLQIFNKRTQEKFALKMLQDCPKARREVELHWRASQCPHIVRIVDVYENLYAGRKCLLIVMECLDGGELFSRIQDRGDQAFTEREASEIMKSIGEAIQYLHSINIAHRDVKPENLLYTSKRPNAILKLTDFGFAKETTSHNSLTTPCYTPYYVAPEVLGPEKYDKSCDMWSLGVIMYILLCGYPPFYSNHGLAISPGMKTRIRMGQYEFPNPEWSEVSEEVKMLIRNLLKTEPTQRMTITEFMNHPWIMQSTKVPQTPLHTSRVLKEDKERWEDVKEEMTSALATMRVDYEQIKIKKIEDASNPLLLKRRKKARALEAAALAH
Cyclin-dependent kinase 5/CDK5 activator 1 (Homo sapiens), sequence (Q00535 whole entry): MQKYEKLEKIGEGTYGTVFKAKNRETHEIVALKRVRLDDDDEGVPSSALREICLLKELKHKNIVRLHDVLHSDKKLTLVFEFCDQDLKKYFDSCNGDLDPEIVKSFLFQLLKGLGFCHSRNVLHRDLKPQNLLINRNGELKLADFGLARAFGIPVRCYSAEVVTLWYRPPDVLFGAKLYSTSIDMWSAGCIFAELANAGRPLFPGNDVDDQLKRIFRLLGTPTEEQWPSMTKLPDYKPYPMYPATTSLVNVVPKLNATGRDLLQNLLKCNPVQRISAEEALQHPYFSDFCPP
Cyclin-dependent kinase 5/CDK5 activator 1 (Homo sapiens), sequence (Q15078 99-307 partner limits assumed): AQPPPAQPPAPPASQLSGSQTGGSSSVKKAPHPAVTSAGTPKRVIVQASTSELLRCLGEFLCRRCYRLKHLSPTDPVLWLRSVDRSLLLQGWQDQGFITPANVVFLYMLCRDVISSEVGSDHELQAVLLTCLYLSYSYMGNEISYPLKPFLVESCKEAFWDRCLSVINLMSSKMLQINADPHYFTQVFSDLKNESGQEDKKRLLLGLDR
Glycogen synthase kinase-3 beta (Homo sapiens), sequence (P49841 whole entry, looked up): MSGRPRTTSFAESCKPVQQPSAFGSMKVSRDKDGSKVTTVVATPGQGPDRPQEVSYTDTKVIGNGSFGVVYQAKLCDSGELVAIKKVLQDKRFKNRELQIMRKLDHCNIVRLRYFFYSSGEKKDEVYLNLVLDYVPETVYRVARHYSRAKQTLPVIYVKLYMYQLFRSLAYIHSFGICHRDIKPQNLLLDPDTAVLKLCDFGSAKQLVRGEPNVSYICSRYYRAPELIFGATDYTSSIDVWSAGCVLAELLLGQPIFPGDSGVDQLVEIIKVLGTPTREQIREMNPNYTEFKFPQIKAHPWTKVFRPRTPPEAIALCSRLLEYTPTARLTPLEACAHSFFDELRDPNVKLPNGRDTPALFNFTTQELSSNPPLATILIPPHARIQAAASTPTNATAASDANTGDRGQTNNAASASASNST
Mitogen-activated protein kinase 1 (Homo sapiens), sequence (P28482 whole entry): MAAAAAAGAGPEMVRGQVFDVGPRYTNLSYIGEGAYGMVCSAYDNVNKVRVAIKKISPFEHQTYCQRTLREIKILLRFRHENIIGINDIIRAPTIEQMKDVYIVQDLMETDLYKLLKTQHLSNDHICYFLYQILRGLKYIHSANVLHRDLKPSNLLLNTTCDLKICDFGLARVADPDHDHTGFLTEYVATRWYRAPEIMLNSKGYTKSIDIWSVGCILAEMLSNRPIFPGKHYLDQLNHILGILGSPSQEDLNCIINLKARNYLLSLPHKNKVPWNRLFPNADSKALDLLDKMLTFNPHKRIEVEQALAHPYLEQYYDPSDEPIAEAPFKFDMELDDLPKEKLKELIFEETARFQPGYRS
Ribosomal protein S6 kinase beta-1 (Homo sapiens), sequence (P23443 whole entry, looked up): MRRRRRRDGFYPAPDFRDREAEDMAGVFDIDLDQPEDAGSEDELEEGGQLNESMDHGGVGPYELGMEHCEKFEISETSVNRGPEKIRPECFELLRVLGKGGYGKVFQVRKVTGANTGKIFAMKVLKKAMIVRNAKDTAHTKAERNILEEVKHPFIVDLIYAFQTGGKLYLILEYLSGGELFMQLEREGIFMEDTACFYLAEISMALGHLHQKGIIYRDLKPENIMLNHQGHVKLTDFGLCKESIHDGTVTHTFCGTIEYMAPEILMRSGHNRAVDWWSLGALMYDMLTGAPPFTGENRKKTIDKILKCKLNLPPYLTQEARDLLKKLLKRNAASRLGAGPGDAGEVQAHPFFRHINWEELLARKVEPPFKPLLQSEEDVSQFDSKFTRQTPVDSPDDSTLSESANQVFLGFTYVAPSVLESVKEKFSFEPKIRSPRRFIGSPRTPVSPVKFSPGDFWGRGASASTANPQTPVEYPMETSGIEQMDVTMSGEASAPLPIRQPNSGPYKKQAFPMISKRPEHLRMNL
Dual specificity mitogen-activated protein kinase kinase 1 (Homo sapiens), sequence (Q02750 whole entry): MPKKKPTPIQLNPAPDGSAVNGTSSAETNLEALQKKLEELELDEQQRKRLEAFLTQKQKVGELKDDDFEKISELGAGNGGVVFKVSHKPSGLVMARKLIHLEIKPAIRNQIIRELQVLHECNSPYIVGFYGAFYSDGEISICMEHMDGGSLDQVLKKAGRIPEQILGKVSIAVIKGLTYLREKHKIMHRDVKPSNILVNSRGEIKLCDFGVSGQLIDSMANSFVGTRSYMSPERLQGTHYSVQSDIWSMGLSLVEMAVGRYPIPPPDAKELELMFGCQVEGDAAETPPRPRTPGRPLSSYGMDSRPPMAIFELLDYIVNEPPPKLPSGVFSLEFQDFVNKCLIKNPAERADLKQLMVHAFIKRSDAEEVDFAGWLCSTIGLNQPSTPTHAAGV

## O=C1NC(=O)c2c1c1c(O)ccc(O)c1c1[nH]c3ccc(O)cc3c21
[1]
  IC50: 5.4 µM
[2]
  inhibition: 94%
[3]
  IC50: 0.023 µM
HCT-116
  IC50: 2.7 µM
HT-29
  IC50: 26.4 µM
[4]
  inhibition: 83.5%
L1210
  IC50: 1.4 µM

## CC(C)(C)C(=O)Oc1ccc(O)c2c3c(c4c5ccccc5[nH]c4c12)C(=O)NC3=O
[2]
  inhibition: 66%
[3]
  IC50: 3.7 µM
HCT-116
  IC50: 8.76 µM
HT-29
  IC50: 7.28 µM

## O=c1[nH]c(=O)c2c1c1[nH]c3ccccc3c1c1c(=O)[nH]c(=O)c21 [BIS-IMIDE A]
[2]
  inhibition: 94.4%
[3]
  IC50: 0.02 µM
[4]
  Activity: inactive

## O=C1NC(=O)c2c1c1c(c3[nH]c4ccccc4c23)C(=O)CCC1
[2]
  inhibition: 15.3%
HCT-116
  IC50: 1.1 µM
HT-29
  IC50: 15.5 µM
[4]
  inhibition: 8.5%

## O=c1ccc(=O)c2c1c1[nH]c3ccc(O)cc3c1c1c(=O)[nH]c(=O)c21
[2]
  inhibition: 95%
[3]
  IC50: 0.027 µM
HCT-116
  IC50: 15.4 µM
HT-29
  IC50: 50.6 µM
[4]
  inhibition: 63%
[5]
  residual activity: 92%
Homo sapiens [6]
  residual activity: 103%
[7]
  residual activity: 22%
[8]
  residual activity: 102%
[9]
  residual activity: 98%
Homo sapiens [10]
  residual activity: 40%
[11]
  residual activity: 27%
[12]
  residual activity: 33%
[13]
  residual activity: 73%
Homo sapiens [14]
  residual activity: 85%
Homo sapiens [15]
  residual activity: 87%
[16]
  residual activity: 77%
[17]
  residual activity: 87%
[18]
  residual activity: 66%
[19]
  residual activity: 16%
[20]
  residual activity: 19%
[21]
  residual activity: 3%
Homo sapiens [22]
  residual activity: 62%
[23]
  residual activity: 61%
L1210
  IC50: 8.4 µM

## Cc1ccc2[nH]c3c4c(O)ccc(O)c4c4c(c3c2c1)C(=O)NC4=O
[2]
  inhibition: 99%
[3]
  IC50: 0.161 µM
HCT-116
  IC50: 1.6 µM
HT-29
  IC50: 3.8 µM
[5]
  residual activity: 108%
Homo sapiens [6]
  residual activity: 117%
[7]
  residual activity: 12%
[8]
  residual activity: 93%
[9]
  residual activity: 96%
Homo sapiens [10]
  residual activity: 34%
[11]
  residual activity: 42%
[12]
  residual activity: 28%
[13]
  residual activity: 57%
Homo sapiens [14]
  residual activity: 86%
Homo sapiens [15]
  residual activity: 90%
[16]
  residual activity: 95%
[17]
  residual activity: 87%
[18]
  residual activity: 102%
[19]
  residual activity: 100%
[20]
  residual activity: 60%
[21]
  residual activity: 32%
Homo sapiens [22]
  residual activity: 69%
[23]
  residual activity: 117%

## Cc1ccc2[nH]c3c4c(=O)ccc(=O)c4c4c(=O)[nH]c(=O)c4c3c2c1
[2]
  inhibition: 86%
[3]
  IC50: 0.107 µM
HCT-116
  IC50: 0.7 µM
HT-29
  IC50: 20.6 µM
[4]
  inhibition: 52.5%

## Cc1ccc2[nH]c3c4c(OS(=O)(=O)O)ccc(O)c4c4c(c3c2c1)C(=O)NC4=O
[2]
  inhibition: 70%
[3]
  IC50: 0.893 µM
HCT-116
  IC50: > 40 µM
HT-29
  IC50: 50 µM

## O=C1NC(=O)c2c1c1c(O)ccc(OS(=O)(=O)O)c1c1[nH]c3ccccc3c21
[2]
  inhibition: 62%
[3]
  IC50: 1.79 µM
HCT-116
  IC50: > 50 µM
HT-29
  IC50: 46 µM

## O=C1NC(=O)c2c1c1[nH]cnc1c1[nH]c3ccccc3c21 [GRANULATIMIDE]
[1]
  IC50: 0.35 µM
[3]
  IC50: 0.081 µM
[4]
  inhibition: 58%

## O=c1ccc(=O)c2c1c1[nH]c3ccccc3c1c1c(=O)[nH]c(=O)c21
[2]
  inhibition: 86%
[3]
  IC50: 0.269 µM

## O=C1NC(=O)c2c1c1c(O)ccc(O)c1c1[nH]c3ccccc3c21
[2]
  inhibition: 96%
[3]
  IC50: 0.311 µM
[4]
  inhibition: 2.5%

## O=C1NC(=O)c2c1c1c(O)cccc1c1[nH]c3ccccc3c21
[2]
  inhibition: 93%
[3]
  IC50: 0.904 µM
HCT-116
  IC50: 17.5 µM
HT-29
  IC50: 46.4 µM
[4]
  inhibition: 35%

## O=C1CCc2c1c1c(c3c2[nH]c2ccccc23)C(=O)NC1=O
[2]
  inhibition: 72%
[3]
  IC50: 0.043 µM
HCT-116
  IC50: 9.7 µM
HT-29
  IC50: 16.1 µM
[4]
  Activity: inactive
L1210
  IC50: 58.4 µM
